Calls of active or inactive are those of the source.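 Rule for the calls, unless noted: active = fluorescence slope after compound addition differing from the mean of all tested samples at 99.7% confidence, mostly higher but some lower; inactive = the rest.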
How the values were obtained:
[1] = inhibitors of TNFa-induced NFkB p65 translocation, primary screen, imaging, HUVEC, MLSMR starter and 10KST1 sets (AID 438;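 active = inhibition above 20% together with a positive visual image hit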;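 note: compound added about 3h40 before a 20 min TNFalpha stimulation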;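 for inhibition: signal is the nuclear over cytoplasmic p65 intensity ratio per well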); conditions: HUVEC TNFa-induced p65 nuclear translocation; cell count: measured here: nuclei count (cytotoxicity indicator), at 2.08 µM; inhibition: at 2 µM, stronger effect = higher value, 0% TNFa-plus-vehicle, 100% no-TNFa wells
[2] = inhibitors of E-selectin induction by TNFa, primary screen, imaging, HUVEC, immunofluorescence, MLSMR starter and 10KST1 sets (AID 487;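 active = visually confirmed hit in the image check and inhibition above 20%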;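 for inhibition: signal is fraction of cell area covered by stained E-selectin grains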;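 for nuclei count: 100% = median nuclei count of all wells on the same plate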); conditions: HUVEC TNFalpha-induced E-selectin immunofluorescence imaging, at 2 µM; inhibition: stronger effect = higher value; nuclei count: measured here: cell number, toxicity
[3] = DUSP6 inhibitors restoring Erk phosphorylation by chemical complementation, primary imaging in DUSP6-transfected HeLa (AID 609;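 active = compounds giving at least 50% inhibition in the cell-based MKP-3 phosphatase rescue imaging test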;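 for inhibition: phospho-Erk level distribution per well compared with pooled transfected vehicle control wells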); conditions: HeLa MKP-3 transfected, phospho-Erk imaging KS statistic, at 10 µM, cells stimulated with TPA for 15 min
[4] = biological target: Dual specificity protein phosphatase 6 (Homo sapiens) (UniProt Q16828); test: as above; conditions: HeLa MKP-3 transfected, phospho-Erk imaging KS statistic; at 10 µM; stronger effect = higher value; cells stimulated with TPA for 15 min
Sequence of Dual specificity protein phosphatase 6 (Homo sapiens) (Q16828 whole entry, looked up): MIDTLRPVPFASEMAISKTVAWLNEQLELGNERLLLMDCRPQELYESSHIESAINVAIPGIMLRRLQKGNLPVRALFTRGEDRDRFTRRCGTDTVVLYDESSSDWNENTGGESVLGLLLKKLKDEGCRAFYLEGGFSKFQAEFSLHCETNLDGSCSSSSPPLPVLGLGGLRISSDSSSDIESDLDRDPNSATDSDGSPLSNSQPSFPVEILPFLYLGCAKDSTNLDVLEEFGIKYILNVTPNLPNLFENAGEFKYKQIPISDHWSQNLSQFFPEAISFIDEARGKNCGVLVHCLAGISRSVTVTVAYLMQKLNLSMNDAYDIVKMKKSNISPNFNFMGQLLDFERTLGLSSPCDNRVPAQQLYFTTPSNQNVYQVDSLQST

[5] = biological target: Voltage-gated potassium channel subunit beta-2 (Rattus norvegicus) (UniProt P62483); test: KvBeta enzyme negative modulators, primary screen, biochemical, NADPH fluorescence (AID 622;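 active = fluorescence slope higher than the sample average by over 3 SD, cut at about -0.22 in these data, passing the limit was not always enough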;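 note: slope of raw intensity against log time taken from 70 to 1610 s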); conditions: recombinant KvBeta, 4-cyanobenzaldehyde reduction, at 10 µM, stronger effect = higher value
Sequence of Voltage-gated potassium channel subunit beta-2 (Rattus norvegicus) (P62483 whole entry, looked up): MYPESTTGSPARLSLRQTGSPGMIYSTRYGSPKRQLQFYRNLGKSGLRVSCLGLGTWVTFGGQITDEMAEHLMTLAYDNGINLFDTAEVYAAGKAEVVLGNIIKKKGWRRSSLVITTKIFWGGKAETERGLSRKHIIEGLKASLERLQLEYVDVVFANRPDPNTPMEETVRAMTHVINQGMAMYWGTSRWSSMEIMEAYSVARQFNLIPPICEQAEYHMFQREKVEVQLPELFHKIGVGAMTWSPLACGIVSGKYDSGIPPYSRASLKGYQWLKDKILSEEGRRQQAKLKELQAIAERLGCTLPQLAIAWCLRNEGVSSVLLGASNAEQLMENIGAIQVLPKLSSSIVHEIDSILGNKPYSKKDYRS

[6] = biological target: Voltage-gated potassium channel subunit beta-2 (Rattus norvegicus) (UniProt P62483); test: KvBeta positive modulators, primary screen, biochemical, NADPH fluorescence (AID 623;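 active = NADPH fluorescence slope more negative than the mean of all samples by about 3 SD, 99.7% confidence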;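 note: fluorescence intensity change per second fitted from 20 to 320 s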); conditions: Recombinant KvBeta, NADPH fluorescence decrease slope, 10 min; at 10 µM; stronger effect = lower value
[7] = biological target: Muscarinic acetylcholine receptor M4 (Homo sapiens) (UniProt P08173); test: compounds altering M4/GIRK thallium flux, either direction, primary screen, M4 allosteric agonist project, cell-based, HEK293 M4/GIRK, BTC-AM (AID 625); conditions: at 10 µM, actives lie on both sides;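 note: thallium influx through GIRK channels coupled to M4 in HEK293 cells with BTC-AM dye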
Sequence of Muscarinic acetylcholine receptor M4 (Homo sapiens) (P08173 whole entry, looked up): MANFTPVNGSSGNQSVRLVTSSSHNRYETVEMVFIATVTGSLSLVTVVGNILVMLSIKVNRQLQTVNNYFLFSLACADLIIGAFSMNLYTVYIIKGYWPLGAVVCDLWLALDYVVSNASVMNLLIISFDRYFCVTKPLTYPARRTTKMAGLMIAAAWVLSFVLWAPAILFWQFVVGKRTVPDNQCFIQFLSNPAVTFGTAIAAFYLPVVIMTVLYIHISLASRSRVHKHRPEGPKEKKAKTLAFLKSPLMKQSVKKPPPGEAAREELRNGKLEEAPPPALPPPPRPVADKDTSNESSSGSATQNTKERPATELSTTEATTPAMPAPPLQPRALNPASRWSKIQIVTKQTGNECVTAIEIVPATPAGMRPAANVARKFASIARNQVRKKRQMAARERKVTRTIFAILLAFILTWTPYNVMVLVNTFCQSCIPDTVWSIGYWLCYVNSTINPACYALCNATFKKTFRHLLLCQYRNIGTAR
How it was run: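 System: HEK293 cells with M4 receptor and GIRK channels | Incubation: Cells overnight at 37 °C, BTC-AM loading 1 h, reads 2 min total | Technique: Kinetic BTC-AM fluorescence sampled at 1 Hz, 10 s pre-addition baseline | Measure: Post-addition slope, 15–24 s, of baseline-normalized fluorescence | Control set: Carbachol positive, DMSO negative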

[8] = inhibitors of larval lipid processing in zebrafish, primary screen, whole organism, PED6 fluorescence, gall bladder and intestine (AID 686;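 active = a full or partial loss of lipid-probe fluorescence in the fish gall bladder, intestine or both, judged by eye; inactive = no fluorescence loss, or compound toxic to the fish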;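 note: larvae 5 to 7 days old with five fish per well; signal comes from phospholipase A2 cleavage of quenched PED6 carried via bile; overnight exposure to compound and PED6 before scoring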); conditions: Zebrafish larvae PED6 lipid processing, fluorescence scoring; screened at 20 µM (by protocol)
How it was run: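 Test system – live zebrafish larvae aged 5-7 days, whole organism · Buffer or medium – E3 fish medium · Reagent – quenched phospholipase substrate PED6, 100 nM final, ingested by larvae · Doses – 20 µM single dose · Incubation – overnight compound and PED6 incubation · Technique – visual fluorescence microscopy scoring of gall bladder, gut · Read-out basis – visual per-well fluorescence inhibition score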

[9] = inhibitors of Chlamydomonas gravitaxis, primary screen, whole organism, Chlamydomonas reinhardtii, WT vs cilia-less mutant, absorbance, 96-well (AID 463189;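 active = inhibition at or above 50% relative to wild type and mutant plate controls; inactive = inhibition below 50%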;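 note: 0% = wild type cc124 cells in DMSO and 100% = ciliumless bld1 mutant cells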); conditions: OD600 absorbance, 2 days, at 10 µM, stronger effect = higher value
[10] = measured here: cell density z-score
[11] = measured here: nuclear c-Myc green intensity z-score
[12] = measured here: nuclear pErk red intensity z-score, stronger effect = higher value

SMILES	cell count [1]	inhibition [1]	inhibition [2]	nuclei count [2] [%]	z-score [3, 10]	z-score [3, 11]	z-score [3, 12]	inhibition [4]	fluorescence slope [5]	NADPH fluorescence slope [6]	fluorescence slope [7]	outcome [8]	inhibition [9]
CCCCC(=O)NC(Nc1ccc(C)cn1)(C(=O)OCC)C(F)(F)F (stereo unspecified)	651	-16.3% (inactive)	-59% (inactive)	156	0.317	-1.54	1.99	1.63% (inactive)	-0.481 (inactive)	-4.4e-05 (inactive)	0.00419 (inactive)	inactive	-0.324% (inactive)
COC(=O)CSc1nc(N)nc(C)c1Br	688	-10% (inactive)	23.8% (inactive)	150	0.424	0.473	0.0816	-3.95% (inactive)	-0.429 (inactive)	-3.4e-05 (inactive)	0.00418 (inactive)	inactive	-4.73% (inactive)
CCn1nc(NC(=O)c2ccco2)c2cc3ccccc3nc21	700	-11.3% (inactive)	-20.2% (inactive)	168	-0.0808	0.362	-0.0698	-6.48% (inactive)	-0.404 (inactive)	-4.1e-05 (inactive)	0.0055 (inactive)	inactive	-8.58% (inactive)
O=c1c2c3c(sc2nc2n1CCCS2)CCCC3	612	-6.1% (inactive)	-125% (inactive)	162	-0.979	-0.423	0.7	-7.67% (inactive)	-0.477 (inactive)	-9.8e-05 (inactive)	0.00442 (inactive)	inactive	73.3% (active)
Cc1nnc(N2CCCCC2)c2ccccc12	511	-5.6% (inactive)	59.4% (inactive)	87	-2.8	0.768	0.176	18.4% (inactive)	-0.507 (inactive)	-9.4e-06 (inactive)	0.0054 (inactive)	inactive	47.9% (inactive)
CCC(CC)c1nc2cc(OC)c(OC)cc2c(=O)o1	581	0.1% (inactive)	-54% (inactive)	126	-1.01	-1.15	0.697	-4.59% (inactive)	-0.451 (inactive)	-0.000112 (inactive)	0.00503 (inactive)	inactive	0.563% (inactive)
COCCCNC(=O)c1c(N)n(/N=C/c2ccccn2)c2nc3ccccc3nc12	736	7.3% (inactive)	5.4% (inactive)	148	0.26	1.28	1.17	-1.12% (inactive)	-0.424 (inactive)	-5.6e-05 (inactive)	0.00553 (inactive)	inactive	82.5% (active)
O=c1cc(N2CCCCC2)nc2n1CCCS2	568	2.3% (inactive)	20.6% (inactive)	149	0.266	-0.928	-0.473	29.7% (inactive)	-0.39 (inactive)	-1.9e-05 (inactive)	0.00586 (inactive)	inactive	33.9% (inactive)
Cn1c(=O)c2c(nc(NCc3ccc4c(c3)OCO4)n2Cc2ccccc2)n(C)c1=O	656	-20.1% (inactive)	-108% (inactive)	96.2	-0.797	-1.34	-1.17	-7.93% (inactive)	-0.5 (inactive)	-0.000109 (inactive)	0.00776 (inactive)	inactive	-2.21% (inactive)
CC(=O)C1=C(O)C(=O)N(c2ccc(S(N)(=O)=O)cc2)C1c1ccccc1F (stereo unspecified)	382	-5.4% (inactive)	14.5% (inactive)	138	-0.839	-1.6	0.715	11.9% (inactive)	-0.476 (inactive)	-0.000111 (inactive)	0.00408 (inactive)	inactive	-4.73% (inactive)
CC(=O)[C@H]1[C@@H]2C(=O)N(c3cccc(Cl)c3)C(=O)[C@@H]2[C@H]2c3ccccc3C=CN21	652	0% (inactive)	5.3% (inactive)	144	0.229	0.26	-0.893	-2.47% (inactive)	-0.495 (inactive)	-3.6e-05 (inactive)	0.00696 (inactive)	inactive	18.1% (inactive)
CCC(NC(=O)Nn1cnnc1)(C(F)(F)F)C(F)(F)F	726	3.1% (inactive)	-59.3% (inactive)	185	-0.283	-1.06	1.12	1.98% (inactive)	-0.49 (inactive)	-6.6e-05 (inactive)	0.00453 (inactive)	inactive	19.5% (inactive)

Source: PubChem BioAssay
